The source made the active and inactive calls. The calls are words filed in the database; no cut-off is given here.
Experiments:
Pseudomonas aeruginosa [1] = assay: Bactericidal activity against Pseudomonas aeruginosa PT1332 rhlA mutant harboring vector pAK1900 at 2 to 18 ug/ml after 22 hrs by plating serial dilution method; assay type: functional
Method in brief: (§1)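 Overnight LB cultures (with carbenicillin 100 μg/ml or gentamicin 15 μg/ml for plasmid strains) were diluted to OD600 0.05 in antibiotic-free LB and grown at 37°C to stationary phase. Azithromycin was added to 2-ml aliquots at similar cell densities, and incubation continued 20–22 h at 37°C. Viable counts came from serial dilutions plated on LB agar.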

Pseudomonas aeruginosa [2] = assay: Bactericidal activity against stationary-phase Pseudomonas aeruginosa PT1300 culture harboring vector pEX1.8 at 1 to 16 ug/ml after 22 hrs by plating serial dilution method in presence of 1 mM Mg2+; assay type: functional, organism-based
Method in brief: (§2)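 Stationary-phase LB cultures of PT1300 or PT1308 received azithromycin plus 1 mM MgSO4, then 22 h at 37°C. Viable counts came from serial dilutions plated on LB agar. Values are means ± standard deviations of three independent experiments.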

Pseudomonas aeruginosa [3] = assay: Inhibition of elastase production in Pseudomonas aeruginosa PT1300 harboring vector pEX1.8 after 18 hrs by elastin Congo red assay; assay type: functional, organism-based
Method in brief: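 Cultures grew 7 h in Pseudomonas broth. Supernatant was mixed with excess elastin Congo red (4 mg/ml) in 0.1 M Tris pH 7.4, 1 mM CaCl2 and held 18 h at 37°C. After centrifugation, A495 was read and expressed as OD495/OD600 of the culture. Values are means ± standard deviations of five independent experiments.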

[4] = Ratio of bactericidal activity against Pseudomonas aeruginosa PT712 harboring mutation in bacterial rhlA protein to bactericidal activity against wild type Pseudomonas aeruginosa PAO1 PT5; assay type: functional; method in brief: as §1
Pseudomonas aeruginosa [5] = assay: Inhibition of rhamnolipid production in Pseudomonas aeruginosa PT1300 harboring vector pEX1.8 up to 50 ug/ml incubated for 24 hrs at 37 degC further 24 hrs at 25 degC; assay type: functional, organism-based
Method in brief: (§3)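 SW plates (M9 with 0.1% glutamate replacing NH4Cl, 0.2% glucose, 1 mM MgSO4) carried an azithromycin gradient of 0–50 μg/ml. Three-μl droplets of about 10^6 CFU were spotted at equal spacing. Plates were incubated 24 h at 37°C, then 24 h at 25°C.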

Pseudomonas aeruginosa [6] = assay: Inhibition of swarming motility of Pseudomonas aeruginosa PT1308 expressing Clostridium perfringens 23S rRNA methylase ErmBP at 2 ug/ml after 18 hrs; assay type: functional, organism-based
Method in brief: (§4)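 Swarm plates were 0.5% agar M9 with 0.2% glucose, 1 mM MgSO4 and 0.05% glutamate as nitrogen source, containing azithromycin. Three μl of overnight LB culture was spotted, and plates were read after 18 h at 37°C.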

Pseudomonas aeruginosa [7] = assay: Inhibition of rhamnolipid production in Pseudomonas aeruginosa PT1323 harboring pAKRHL expressing rhlAB gene up to 50 ug/ml incubated for 24 hrs at 37 deg C further 24 hrs at 25 deg C; assay type: functional, organism-based; method in brief: as §3
Pseudomonas aeruginosa [8] = assay: Inhibition of swarming motility of Pseudomonas aeruginosa PT1300 harboring vector pEX1.8 at 2 ug/ml after 18 hrs; assay type: functional, organism-based; method in brief: as §4
Pseudomonas aeruginosa [9] = assay: Bactericidal activity against Pseudomonas aeruginosa PT1323 harboring rhlAB-encoding pAKRHL at 2 to 18 ug/ml after 22 hrs by plating serial dilution method; assay type: functional; method in brief: as §1
Pseudomonas aeruginosa [10] = assay: Antimicrobial activity against exponential-phase Pseudomonas aeruginosa PT1323 cultures harboring mutation in bacterial rhlA protein and expressing rhamnosyltransferase rhlAB gene at 1 mg/ml after 18 hrs by susceptibility assay; assay type: functional, organism-based
Method in brief: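 LB agar plates with an azithromycin gradient (maximal 1 mg/ml) were streaked with each strain. Plates were read after 18 h at 37°C.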

Pseudomonas aeruginosa [11] = assay: Inhibition of rhamnolipid production in azithromycin-hypersusceptible Pseudomonas aeruginosa 11B harboring mexX deletion mutant incubated for 24 hrs at 37 degC further 24 hrs at 25 degC; assay type: functional, organism-based; method in brief: as §3
Pseudomonas aeruginosa [12] = assay: Bactericidal activity against stationary-phase Pseudomonas aeruginosa PT1308 culture expressing Clostridium perfringens 23S rRNA methylase ErmBP assessed as effect on cell viability at 1 to 16 ug/ml after 22 hrs by plating serial dilution method; assay type: functional, organism-based; method in brief: as §1
Pseudomonas aeruginosa [13] = assay: Bactericidal activity against stationary-phase Pseudomonas aeruginosa PT1308 culture expressing Clostridium perfringens 23S rRNA methylase ErmBP at 1 to 16 ug/ml after 22 hrs by plating serial dilution method in presence of 1 mM Mg2+; assay type: functional, organism-based; method in brief: as §2
Pseudomonas aeruginosa [14] = assay: Inhibition of rhamnolipid production in Pseudomonas aeruginosa 12B overexpressing mexXY incubated for 24 hrs at 37 degC further 24 hrs at 25 degC; assay type: functional, organism-based; method in brief: as §3
Pseudomonas aeruginosa [15] = assay: Bactericidal activity against stationary-phase Pseudomonas aeruginosa PT1300 culture harboring vector pEX1.8 after 20 to 22 hrs by plating serial dilution method; assay type: functional, organism-based; method in brief: as §1

**Q.** Which Activity (Pseudomonas aeruginosa [1]) does the source give for CC[C@H]1OC(=O)[C@H](C)[C@@H](O[C@H]2C[C@@](C)(OC)[C@@H](O)[C@H](C)O2)[C@H](C)[C@@H](O[C@@H]2O[C@H](C)C[C@H](N(C)C)[C@H]2O)[C@](C)(O)C[C@@H](C)CN(C)[C@H](C)[C@@H](O)[C@]1(C)O [AZITHROMYCIN] here?
**A.** The Activity was 1.

**Q.** And the Activity (Pseudomonas aeruginosa [2])?
**A.** The Activity was “inactive”.

**Q.** What about the inhibition (Pseudomonas aeruginosa [3]) of the same compound?
**A.** Its inhibition is “Dose-dependent effect”.

**Q.** And the Ratio [4]?
**A.** Its Ratio is 1000.

**Q.** And the inhibition (Pseudomonas aeruginosa [5])?
**A.** The inhibition was “Active”.

**Q.** And the inhibition (Pseudomonas aeruginosa [6])?
**A.** The inhibition was “inactive”.

**Q.** And the inhibition (Pseudomonas aeruginosa [7])?
**A.** Its inhibition is “inactive”.

**Q.** And the inhibition (Pseudomonas aeruginosa [8])?
**A.** The inhibition was “Active”.

**Q.** And the Activity (Pseudomonas aeruginosa [9])?
**A.** The Activity was 4.

**Q.** And the Activity (Pseudomonas aeruginosa [10])?
**A.** Its Activity is “inactive”.

**Q.** What about the inhibition (Pseudomonas aeruginosa [11]) of the same compound?
**A.** Its inhibition is “Active”.

**Q.** What about the Activity (Pseudomonas aeruginosa [12]) of the same compound?
**A.** Its Activity is “inactive”.

**Q.** And the Activity (Pseudomonas aeruginosa [13])?
**A.** Its Activity is “inactive”.

**Q.** And the inhibition (Pseudomonas aeruginosa [14])?
**A.** The inhibition was “inactive”.

**Q.** And the Activity (Pseudomonas aeruginosa [15])?
**A.** Its Activity is “Dose-dependent effect”.
